Screening data (PubChem BioAssay)
Compounds with a hit are over-represented: about 4.6% of the library has one in this group of screens.
TAAR1 antag = antagonists of human TAAR1. Q96RJ0. CHO RD-HGA16 TAAR1, Fluo-8 calcium fluorescence, antagonist. inhibition, % at 3 µM. hit rate 1.5% among 360,000;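 active = inhibition above a per-plate cutoff, the mean inhibition of test compounds on that plate plus 3 SD, cut at about 49% in these data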
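Test system – hTAAR1-expressing CHO RD-HGA16 cells, Gα16-coupled · Reagent – β-PEA at EC80 concentration, post-compound challenge · Compound dosing – 3 µM, single point · Timing – 140 s kinetic read after compound, 140 s after agonist · Detection – Fluo-8 intracellular calcium dye fluorescence, real-time kinetic reads · Control set – DMSO and EC80 PEA controls · Repeats – n of 1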
TAAR1 ag = agonists of human TAAR1. Q96RJ0. CHO RD-HGA16 TAAR1, Fluo-8 calcium fluorescence; vehicle wells 0%, saturating PEA agonist 100%. activation, % at 3 µM. hit rate 0.99% among 360,000. AID 624467;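 active = activation above the mean activation of all test compounds in the run plus 3 SD, cut at about 38% in these data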
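Assay system: CHO-derived RD-HGA16 cells with stable Gα16 and human TAAR1; timing: 17-24 h seeding, 75 min 37 °C dye, 30 min RT; read-out: % activation from peak over basal fluorescence ratio, DMSO-to-PEA scaled; measured by: kinetic Fluo-8 calcium fluorescence; benchmarks: low control DMSO, high control PEA (EC100); doses: 3 µM single concentration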
OX1R antag-1 = OX1R (human) antagonism | OX1R-expressing cells, FRET antagonist read-out | inhibition, % at 6.6 µM | hit rate 1.8% among 330,000 | AID 485270; in the data active = inhibition mostly above about 38%, no sharp cut-off; inactive = mostly below about 40%
Target sequence (O43613 whole entry, looked up): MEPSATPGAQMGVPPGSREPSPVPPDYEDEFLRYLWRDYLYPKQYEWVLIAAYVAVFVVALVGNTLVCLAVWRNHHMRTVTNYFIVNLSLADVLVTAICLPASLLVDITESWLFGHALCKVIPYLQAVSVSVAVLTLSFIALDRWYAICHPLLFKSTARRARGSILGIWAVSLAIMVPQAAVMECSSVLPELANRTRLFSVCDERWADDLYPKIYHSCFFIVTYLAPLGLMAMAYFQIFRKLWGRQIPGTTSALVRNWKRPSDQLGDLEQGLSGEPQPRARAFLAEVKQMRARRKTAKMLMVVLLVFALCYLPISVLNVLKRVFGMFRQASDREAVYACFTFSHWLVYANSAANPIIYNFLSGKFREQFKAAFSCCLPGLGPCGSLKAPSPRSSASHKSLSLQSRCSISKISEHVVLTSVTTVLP
OX1R antag-2 = human HCRTR1 antagonism. O43613. CHO/OX1R cells, Fluo-8 calcium fluorescence, orexin A. inhibition, % at 5 µM. hit rate 0.43% among 330,000;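 active = inhibition above its plate's threshold, mean inhibition of all tested compounds on the plate plus 3 SD, cut at about 37% in these data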
GPR7 antag = blocks human GPR7 receptor signaling; GPR7-expressing cells, fluorescence antagonist assay; inhibition, % at 4.4 µM; P48145; hit rate 1.1% among 290,000; in the data active = inhibition above about 16%, passing the limit was not always enough;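 note: cells stimulated with the agonist NPW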
Target sequence (P48145 whole entry, looked up): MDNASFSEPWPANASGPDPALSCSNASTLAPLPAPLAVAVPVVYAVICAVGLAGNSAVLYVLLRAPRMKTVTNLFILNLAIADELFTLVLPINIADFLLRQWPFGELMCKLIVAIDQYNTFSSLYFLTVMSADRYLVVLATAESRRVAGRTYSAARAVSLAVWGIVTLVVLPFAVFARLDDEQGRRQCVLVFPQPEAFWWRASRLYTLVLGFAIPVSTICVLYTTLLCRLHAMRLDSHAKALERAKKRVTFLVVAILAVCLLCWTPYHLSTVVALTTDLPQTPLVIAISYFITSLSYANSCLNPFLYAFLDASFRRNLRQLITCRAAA
CHO parental Ca = counter-screen for OX1R antagonists: effect in parental CHO cells | parental CHO-K1, ATP-induced calcium, Fluo-8 fluorescence | hit rate 0.63% among 330,000 | inhibition, % at 5.6 µM;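 active = inhibition above that plate's mean sample inhibition plus 3 SD, cut at about 26% in these data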
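material = parental CHO cells | also added = ATP as calcium-mobilizing challenge | dosing = single point at 5.6 µM | detection = intracellular calcium via Fluo-8 no-wash fluorescent dye | read-out = % inhibition | benchmarks = low control ATP plus DMSO, high control DMSO only | repeats = one well per compound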
Large screens that a line does not name were inactive.

COc1cc(/C=N/N(c2ccccc2)c2ccccc2)ccc1O	none
Nc1ncncc1-c1ccc([N+](=O)[O-])cc1	OX1R antag-1 63.3
CCc1nnc(N/N=C/c2c(F)cccc2Cl)n1N	OX1R antag-1 71
O=C(Nc1nnc(SCc2ccc(F)cc2)s1)c1ccccn1	none (no result: OX1R antag-1, OX1R antag-2, CHO parental Ca)
Cc1ccc(C(=O)N/N=c2\oc3ccccc3cc2C(N)=O)cc1	none
CC(C)Oc1ccc(F)cc1-c1cc(C(=O)NCc2ccc(C(F)(F)F)cc2)[nH]n1	TAAR1 antag 54 (no result: OX1R antag-1, OX1R antag-2, GPR7 antag, CHO parental Ca)
O=S(=O)(c1ccc(F)cc1)N1CCN(c2nc(-c3cccnc3)nc3ccccc23)CC1	none (no result: GPR7 antag)
CC1CCN(CCC(=O)N/N=C/c2ccc([N+](=O)[O-])cc2)CC1	OX1R antag-1 44.6
COc1ccc(N=C2SC(CC(=O)Nc3ccccc3)C(=O)N2CCc2ccccn2)cc1 (stereo unspecified)	OX1R antag-1 69
CCOC(=O)c1cccc(NC(=O)COc2nsnc2N2CCOCC2)c1	TAAR1 antag 49.6
CC1(C(=O)NS(=O)(=O)c2cccc(Cl)c2)CCN1C(=O)C/C=C/c1ccccc1 (stereo unspecified)	none (no result: OX1R antag-1, OX1R antag-2, GPR7 antag, CHO parental Ca)
Cc1[nH]c2ccccc2c1C(=O)COC(=O)C1CC(O)CN1S(=O)(=O)c1ccc(Cl)cc1 (stereo unspecified)	none (no result: GPR7 antag)
COc1ccc(C(=O)NC2CCCc3c2cnn3-c2cccc(C)c2C)o1 (stereo unspecified)	OX1R antag-1 68
CCOc1ccc(NC(=O)CSc2ncc(-c3ccc(F)cc3)n2Cc2ccco2)cc1	none
Cc1ccc(-c2cc(C(=O)N3CCN(c4ncccn4)CC3)c3ccccc3n2)cc1	TAAR1 antag 50
CCCCCC(=O)N1C[C@@H](O)[C@H](n2cc(COC(=O)c3ccccc3)nn2)C[C@@H]1c1ccc(OC)cc1	none (no result: OX1R antag-1, OX1R antag-2, GPR7 antag, CHO parental Ca)
O=c1[nH][nH]c(C(F)(F)F)c1C=NCc1cccc(Cl)c1	TAAR1 ag 43
CSc1ccccc1NC(=O)CN(C)C(=O)C(C)SCc1nc2sc(C)c(C)c2c(=O)[nH]1 (stereo unspecified)	none (no result: OX1R antag-1, OX1R antag-2, GPR7 antag, CHO parental Ca)
CCN(Cc1ccccc1)S(=O)(=O)c1ccc(C(=O)N(CCCN(C)C)c2nc3ccc(F)cc3s2)cc1	TAAR1 ag 41.1
CC(=O)N1CCN(C(=O)COC(=O)COc2c(C)cc(C)cc2C)CC1	none (no result: GPR7 antag)
CCCCCCCCCCCCCCCC[N+](C)(C)CC	TAAR1 antag 79 (no result: GPR7 antag)
Cc1nn(C)cc1S(=O)(=O)N1CCN(c2ccccc2F)CC1	none
Cc1ccc2c(c1)N(CCC(=O)NCC1COc3ccccc3O1)C(=O)CO2 (stereo unspecified)	none
COc1ccc(C2CC(=O)C(c3ccc([N+](=O)[O-])cc3)=CN2Cc2ccccc2)cc1 (stereo unspecified)	none (no result: OX1R antag-1, OX1R antag-2, GPR7 antag, CHO parental Ca)
O=C(Nc1nnc(-c2cccs2)o1)c1cc(-c2ccccc2)nc2ccccc12	OX1R antag-1 46.2
O=C(NCc1ccco1)C(c1ccccc1)N(C(=O)Cc1cccs1)c1ccccc1F (stereo unspecified)	TAAR1 antag 58
C=CCN(CCNP(=O)(OCC)OCC)CP(=O)(OCC)OCC	none
CCOc1ccc(NC(=O)/C(C#N)=C/c2cn(CC(=O)O)c3ccccc23)cc1	none (no result: OX1R antag-1, OX1R antag-2, CHO parental Ca)
O=C(Nc1ccccc1)Nc1cccc(-c2nnco2)c1	TAAR1 ag 43.8
CSCCC(NS(=O)(=O)c1ccc(Cl)cc1)C(=O)OCC(=O)c1c(C)[nH]c2ccccc12 (stereo unspecified)	TAAR1 antag 81, OX1R antag-1 76, OX1R antag-2 79, CHO parental Ca 82
CCN(CC)C(=O)CN(c1cc(Cl)ccc1OC)S(=O)(=O)c1ccc(C)c([N+](=O)[O-])c1	OX1R antag-1 74
CN(/N=C\c1ccc(O)c(O)c1)c1nc(-c2ccccc2)cc(-c2ccccc2)n1	CHO parental Ca 28.5
COc1cccc(-c2c(C(=O)N/N=C(\C)c3ccncc3)nnn2-c2nonc2N)c1	none
O=C(Nc1ccncc1)c1ccc(Cl)c(S(=O)(=O)N2CCc3ccccc32)c1	TAAR1 antag 62.9, OX1R antag-1 49.6, CHO parental Ca 43.7 (no result: GPR7 antag)
O=C1N=C(O)CN1/N=C/c1ccc(-c2ccc([N+](=O)[O-])cc2)o1	OX1R antag-1 59.2 (no result: GPR7 antag)
COc1ccc(Cc2n[nH]c(=S)n2NC(=O)Nc2ccc(Cl)c(Cl)c2)cc1	OX1R antag-1 58, CHO parental Ca 52
Cc1ccccc1-n1c(SCc2csc(Nc3ccccc3)n2)nnc1-c1cccnc1	OX1R antag-1 69.3
COC(=O)C1=C(C)N(Cc2cccc(C(F)(F)F)c2)C(=NCc2ccc(C(F)(F)F)cc2)NC1c1ccc(C(F)(F)F)cc1 (stereo unspecified)	none (no result: OX1R antag-1, OX1R antag-2, GPR7 antag, CHO parental Ca)
CC(C)c1cc(Cn2c3ccccc3c(=O)n2C(C)Cn2cc(C3=CCCCC3)nn2)on1 (stereo unspecified)	none (no result: OX1R antag-1, OX1R antag-2, GPR7 antag, CHO parental Ca)
CC(=O)N[C@@H](Cc1c[nH]c2ccccc12)C(=O)OCC(=O)Nc1ccc(Cl)c(S(=O)(=O)N(C)C)c1	OX1R antag-1 54.4
CN(CCOc1ccc(-c2ccn(S(=O)(=O)c3ccc(Cl)cc3)n2)cc1)c1ccccn1	GPR7 antag 18.7
CS(=O)(=O)c1ccc2nc(NC(=O)c3ccc(NS(=O)(=O)c4ccc(F)c(F)c4)cc3)sc2c1	none
O=C(CSc1nnc(-c2ccccc2)n1Cc1ccco1)Nc1ccc2c(c1)OCCO2	OX1R antag-1 48
Cc1cc2c(nc1C)CCCN2S(=O)(=O)c1ccc(C#N)cc1	none (no result: OX1R antag-1, OX1R antag-2, GPR7 antag, CHO parental Ca)
O=[N+]([O-])c1ccc(S(=O)(=O)NCCc2cn3ccccc3n2)cc1	OX1R antag-1 42
CCN1/C(=C/c2ccc3cccc(C)c3[n+]2CC)Sc2ccccc21	OX1R antag-2 100, GPR7 antag 34, CHO parental Ca 66
CCOC1=C2[C@@H](CN(S(=O)(=O)c3ccc(C)cc3)[C@H]2c2ccccc2)[C@H]2C(=O)N(c3ccccc3)C(=O)[C@H]2C1	none (no result: OX1R antag-1, OX1R antag-2, GPR7 antag, CHO parental Ca)
CCCCN(C(=O)Cn1nnc2ccccc21)C(C(=O)NCCOC)c1ccccc1 (stereo unspecified)	GPR7 antag 19
CCCCSc1cnn(-c2ccccc2)c(=O)c1SCCCC	CHO parental Ca 29.6
Cc1cc(C(=O)NC2CCCc3c2cnn3-c2ccc(C(C)(C)C)cc2)nn1C (stereo unspecified)	CHO parental Ca 50.8
Cc1ccc(S(=O)(=O)N2CCCCC2)cc1C(=O)N1C(C)CCCC1C (stereo unspecified)	none (no result: GPR7 antag)
CC1=C(C(=O)NC2CCCc3c2cnn3-c2cccc(C)c2C)OCCO1 (stereo unspecified)	OX1R antag-1 67
CCCCCN(C(=O)Cc1c(C)n(CCCCC)c2ccccc12)c1ccc(Oc2cccnc2)c(C)c1	none (no result: OX1R antag-1, OX1R antag-2, GPR7 antag, CHO parental Ca)
COc1cc(/C=C/C(=O)OCC(=O)N(CC(C)C)c2c(N)n(Cc3ccccc3)c(=O)[nH]c2=O)ccc1O	TAAR1 antag 49 (no result: OX1R antag-1, OX1R antag-2, GPR7 antag, CHO parental Ca)
CCN1/C(=C/c2ccc3cc(C)cc(C)c3[n+]2CC)Sc2cc(C)ccc21	none (no result: OX1R antag-1, OX1R antag-2, CHO parental Ca)
CCOC(=O)[C@]12CCCC=C1N(CCC1=CCCCC1)C(=O)[C@H](CC(=O)NCCCN1CCCC1=O)C2	none (no result: OX1R antag-1, OX1R antag-2, GPR7 antag, CHO parental Ca)
